Assay results collected from several papers.
Each line is one published result; the experiments were not run side by side.
Adora2a: Adenosine receptor A2a (Adora2a, Rattus norvegicus, UniProt P30543)
Sterol carrier protein 2: Sterol carrier protein 2 (Aedes aegypti, UniProt Q86PR3)

| Structure (SMILES) | target | test | conditions | quantity | result |
| --- | --- | --- | --- | --- | --- |
| C=CN1CCCn2c1nc1c2c(=O)n(C)c(=O)n1C | Adora2a | ligand displacement, radioligand | cell membranes | Ki | > 25 µM |
| CN1CCN(c2ccc(Nc3ncc4cc(C#N)c(=O)n(C5CCCC5)c4n3)cc2)CC1 | Calcium/calmodulin-dependent protein kinase type II subunit delta (CAMK2D, Homo sapiens, UniProt Q13557) | enzyme activity, inhibitor |  | IC50 | 1.6 µM |
| O=C(/C=C/c1ccc(O)cc1)/C=C/c1ccc(O)cc1 | Sterol carrier protein 2 | ligand displacement, fluorescence |  | EC50 | 2.38 µM |
| Cc1cc(Nc2cc3ncccc3c(N[C@@H]3C[C@H]4CC[C@@H](C3)N4CCC#N)n2)n[nH]1 | Mitogen-activated protein kinase kinase kinase 9 (MAP3K9, Homo sapiens, UniProt P80192) | binding, competition with immobilised ligand |  | Kd | 0.054 µM |
| CCCCCCCCCCCCCCCC(=O)OC[C@H](COP(=O)(O)OC1[C@H](O)[C@H](O)C(OP(=O)(O)O)[C@H](O)[C@H]1O)OC(=O)CCCCCCCCCCCCCCC (some centres unmarked) | SHC-transforming protein 1 (Homo sapiens, UniProt P29353) | binding, fluorescence |  | Kd | 4.1 µM |
| N[C@@H](CCC(=O)O)C(=O)O | Metabotropic glutamate receptor 4 (Grm4, Rattus norvegicus, UniProt P31423) | ion flux, agonist |  | EC50 | 7.9 µM |
| CCCCCC(C)N1CCCn2c1nc1c2c(=O)n(C)c(=O)n1C (centres unmarked) | Adora2a | ligand displacement, radioligand | cell membranes | Ki | 2.38 µM |
| Cc1cnc(-c2ccc(-c3ccc(NC(=O)Nc4c(F)cc(F)cc4F)cc3F)c3c2C(=O)NC3)[nH]1 | BDNF/NT-3 growth factors receptor (NTRK2, Homo sapiens, UniProt Q16620) | binding, competition with immobilised ligand |  | Kd | 0.0045 µM |
| CCCN1CCN(c2ccc(-c3cncc(Cl)c3N3CCC4(CCNC4=O)CC3)cc2)CC1 | E3 ubiquitin-protein ligase NEDD4 (Homo sapiens, UniProt P46934) | cell-free assay | lysate | Kd | 18.4 µM |
| O=C1/C(=C/c2ccco2)CCC/C1=C\c1ccco1 | Sterol carrier protein 2 | ligand displacement, fluorescence |  | EC50 | 62.9 µM |
| CCCS(=O)(=O)Nc1ccc(F)c(C(=O)c2c[nH]c3ncc(-c4ccc(Cl)cc4)cc23)c1F | Mitogen-activated protein kinase kinase kinase 20, non-phosphorylated (MAP3K20, Homo sapiens, UniProt Q9NYL2) | binding, ITC |  | Kd | 0.029 µM |
